Compound activity (PubChem)
An excerpt weighted towards active compounds, which were near 4.3% of everything screened.
STAT3 act – IL-6 driven STAT3 reporter potentiators, primary screen, U3A cells, luciferase, luminescence, MLSCN library | IL-6 STAT3-luciferase reporter; 100% = signal with IL-6 EC80 alone | activation (% of control), % at 5.6 µM | 190,000 compounds, 0.91% hits;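 active = activation above the screen-wide mean of compound activation plus 3 SD, cut at about 130% in these data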
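Material: human U3A cells carrying STAT3-luciferase construct. Measured by: reporter luminescence signal. Timing: compound 1 h, then IL-6 6 h at 37 °C.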
STAT3 inh-1 – IL-6 driven STAT3 reporter inhibitors, primary screen, U3A cells, luciferase, luminescence, MLSCN library | IL-6 STAT3-luciferase reporter; host cell line lacks STAT1 | inhibition, % at 5.5 µM | 190,000 compounds, 0.89% hits;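 active = inhibition above the mean inhibition across all screened compounds plus 3 SD, cut at about 44% in these data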
STAT1 activator – STAT1 signaling activators, primary screen, cell-based, HTS, luciferase reporter. NIH 3T3 STAT1-luciferase reporter, IFN-gamma, luminescence; 100% = IFN-gamma alone, no compound. activation (% of control), % at 5.5 µM. 200,000 compounds, 2.6% hits. AID 932, 2007;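 active = activation above the screen-wide mean activation plus 3 SD, cut at about 130% in these data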
STAT1 inh – STAT1 signaling inhibitors, primary screen, cell-based, HTS, luciferase reporter; NIH 3T3 STAT1-luciferase reporter, IFN-gamma, luminescence; inhibition, % at 5.5 µM; 200,000 compounds, 0.35% hits; AID 920, 2007;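 active = inhibition above a set limit, the mean inhibition across all tested compounds plus 3 SD, cut at about 34% in these data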
STAT3 inh-2 – STAT3 reporter inhibitors, retest of hits, confirmation, U3A cells, luciferase, luminescence; shares compounds with STAT3 inh-1; IL-6 STAT3 luciferase reporter; cell line lacks STAT1; inhibition, % at 5.7 µM; 1,200 compounds, 45% hits; AID 1265, 2008;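 active = inhibition above the hit cutoff computed for the primary STAT3 screen, cut at about 44% in these data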
NFkB inh 2 – NF-kB reporter inhibitors in human cells, confirmation, counter-screen for STAT3 inhibitor project, cell-based, HEK293T, luciferase, TNF-alpha stimulus; shares compounds with STAT3 inh-1; TNF-alpha induced; inhibition, % at 5.7 µM; 1,200 compounds, 36% hits; AID 1308, 2008;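 active = inhibition above the mean of solvent-only control wells plus 3 SD, cutoff set per campaign, cut at about 13% in these data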
STAT1 inh 2 – STAT1 reporter inhibitors, IFN-gamma induced, confirmation, counter-screen for STAT3 inhibitor project, cell-based, NIH 3T3, luciferase luminescence; shares compounds with STAT3 inh-1; inhibition, % at 5.7 µM; NIH 3T3 STAT1-luciferase reporter; 1,200 compounds, 27% hits;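 active = inhibition above the mean plus 3 SD of solvent-only control wells, limit set per screening run, cut at about 16% in these data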
Each line names hits and unclear results; the compound was inactive in the other large screens (follow-up assays come after a bar, where shown).

Cn1c(SCc2nc3ccccc3s2)nnc1-c1cccs1	none
CC(C)c1cc(C(N)=O)c(NC(=O)c2cccc(COc3ccc(Cl)cc3)c2)s1	STAT3 inh-1 63, STAT1 inh 34 | STAT3 inh-2 inactive | NFkB inh 2 inactive | STAT1 inh 2 inactive
COc1ccc(CCNc2c(C)c(C)nc3ncnn23)cc1	STAT3 inh-1 82 | STAT3 inh-2 85 | NFkB inh 2 32 | STAT1 inh 2 26
CN(CCCC(=O)Nc1ccncc1)S(=O)(=O)c1ccc(Cl)cc1	STAT3 inh-1 47 | STAT3 inh-2 inactive | NFkB inh 2 inactive | STAT1 inh 2 21
Cc1cccc(-c2cc3nc4c(c(N5CCCC(O)C5)n3n2)CCC4)c1 (stereo unspecified)	none
CC(C)(C)n1ncc2c(=O)n(CC(=O)NCc3ccco3)cnc21	none
Cc1nc(C(F)(F)F)c(C(=O)N/N=C(\N)c2ccccn2)s1	none
CCCCN1C(C)=CC(=C2C(=O)c3ccccc3C2=O)C=C1C	STAT3 inh-1 71 | STAT3 inh-2 inactive | NFkB inh 2 inactive | STAT1 inh 2 inactive
COc1ccc(-n2c(-c3ccc(Br)cc3)c[n+]3c2SC(C)C3)cc1 (stereo unspecified)	STAT3 inh-1 46 | STAT3 inh-2 inactive | NFkB inh 2 inactive | STAT1 inh 2 22
Cc1ccc2c(COC(=O)C3=COCCO3)cc(=O)oc2c1	STAT3 inh-1 44, STAT1 activator 132 | STAT3 inh-2 inactive | NFkB inh 2 inactive | STAT1 inh 2 inactive
CCCc1nnc(NC(=O)CCC(=O)N2CCN(CCOc3ccc(C)cc3)CC2)s1	STAT3 inh-1 50 | STAT3 inh-2 inactive | NFkB inh 2 inactive | STAT1 inh 2 inactive
CCCc1nnc(NC(=O)CCC(=O)N2CCN(CCn3c(C)ccc3C)CC2)s1	none
CC(C)CCN1CCN(Cc2ccon2)CC1CCO (stereo unspecified)	none
Cc1cc(C)n2nc(C(=O)NNC(=O)c3ccccc3)nc2n1	none
Cc1ccc(Cl)cc1N1CCN(C(=O)COc2ccc(S(=O)(=O)NC(C)C)cc2)CC1	STAT3 inh-1 60 | STAT3 inh-2 49 | NFkB inh 2 inactive | STAT1 inh 2 inactive
Cc1ccc(-c2cc(C(=O)NCCCN3CCOCC3)no2)cc1	STAT3 inh-1 56 | STAT3 inh-2 inactive | NFkB inh 2 inactive | STAT1 inh 2 inactive
Cc1ccc(C)c(C(=O)COC(=O)c2cccc(N3C(=O)c4c(C)nc5ccccc5c4C3=O)c2)c1	STAT3 inh-1 50 | STAT3 inh-2 45 | NFkB inh 2 29 | STAT1 inh 2 44
CCN(CC)c1ccc(/C=C/c2nc3ccccc3s2)cc1	STAT3 inh-1 66 | STAT3 inh-2 inactive | NFkB inh 2 inactive | STAT1 inh 2 inactive
CCCc1n[nH]c2c1/C(=N/O)CC(c1ccccc1)C2 (stereo unspecified)	STAT3 inh-1 45 | STAT3 inh-2 44 | NFkB inh 2 inactive | STAT1 inh 2 inactive
O=C(NC1CCCC1)C1CCCN1C(=O)Nc1ccccc1 (stereo unspecified)	none
c1csc(-c2csc(-c3cccs3)n2)c1	none
Cc1ccc(C)c(NC(=O)CN(C)C(=O)c2nn(C)c(=O)c3ccccc23)c1	none
O=C(CC1Nc2ccccc2NC1=O)NCCc1ccccc1 (stereo unspecified)	none
Cc1nn(-c2ccccc2Cl)c(Cl)c1/C=N/Nc1cccc(C(=O)O)c1	STAT3 inh-1 51 | STAT3 inh-2 inactive | NFkB inh 2 61 | STAT1 inh 2 46
CC(C)C(=O)Nc1ccc(NC(=O)c2ccccn2)cn1	STAT3 inh-1 53 | STAT3 inh-2 inactive | NFkB inh 2 inactive | STAT1 inh 2 inactive
Cc1c(C(=O)OCCOc2ccccc2)[nH]c2c1C(=O)CCC2	STAT3 inh-1 59 | STAT3 inh-2 inactive | NFkB inh 2 inactive | STAT1 inh 2 inactive
CCc1ccc2oc(-c3cc(N)ccc3O)nc2c1	none
CSc1ccccc1C(=O)Nc1ccc2c(c1)OCCO2	none
O=C(NC1CCN(Cc2ccccc2)CC1)c1ccc2c(c1)[nH]c(=O)n2Cc1ccc(F)cc1	STAT3 inh-1 47 | STAT3 inh-2 51 | NFkB inh 2 17 | STAT1 inh 2 inactive
CCOc1ccc(C(=O)Nc2cc(C)on2)cc1	STAT3 inh-1 46 | STAT3 inh-2 inactive | NFkB inh 2 inactive | STAT1 inh 2 inactive
CN(C(=O)CC1C(=O)NCCN1Cc1ccc(F)c(F)c1)C1CCOCC1 (stereo unspecified)	none
COC(=O)NC1CCC(NC(=O)OC)CC1 (stereo unspecified)	none
COc1ccc(-n2cc(C(=O)c3ccccc3O)cn2)cc1	STAT3 inh-1 65 | STAT3 inh-2 inactive | NFkB inh 2 inactive | STAT1 inh 2 inactive
COc1ccc(C2C(C#N)=C(N)N(c3ccccc3C#N)C3=C2C(=O)CCC3)cc1CN1CCCC1 (stereo unspecified)	none
CCOc1ccc(/C=N/NC(=O)CC(=O)NCc2ccccc2)cc1	none
O=C(Nc1ccc(-c2csc(-c3ccccc3)n2)cc1)c1ccccc1	none
Cc1ccc(C)c(N2C(=O)c3cc(N4CCOCC4)c([N+](=O)[O-])cc3C2=O)c1	none
Cc1ccnc(NC(=O)/C=C/c2ccccc2Cl)c1	STAT3 inh-1 55 | STAT3 inh-2 inactive | NFkB inh 2 inactive | STAT1 inh 2 inactive
Nc1nc(-c2ccc3c(c2)OCCO3)cs1	none
Cc1sc(NC(=O)/C=C/c2ccc(C(C)C)cc2)c(C#N)c1C	none
CN(C)S(=O)(=O)Oc1cccc(C(=O)Nc2ccc(Cl)cc2)c1	STAT3 inh-1 71 | STAT3 inh-2 56 | NFkB inh 2 inactive | STAT1 inh 2 inactive
Cc1ccc(-n2c(-c3ccccc3)c[n+]3c2CCc2ccccc2-3)c(C)c1	STAT3 inh-1 66 | STAT3 inh-2 60 | NFkB inh 2 inactive | STAT1 inh 2 25
O=C(Nc1cccc(S(=O)(=O)N2CCCCCC2)c1)c1ccc2ccccc2n1	none
Cn1c(-c2ccccc2)c[n+]2c1-c1ccccc1C2	none
Cc1cc(C)nc(NS(=O)(=O)c2ccc(NC(=O)CSc3nc(-c4ccccc4)c(C#N)c(=O)[nH]3)cc2)n1	none
COc1ccccc1C(=O)Nc1nc(-c2ccc(S(=O)(=O)N3CCOCC3)cc2)cs1	STAT3 inh-1 76 | STAT3 inh-2 74 | NFkB inh 2 20 | STAT1 inh 2 20
Cc1c(Cl)cnc(NC(=O)COC(=O)c2ccc3ncsc3c2)c1Cl	STAT3 inh-1 50 | STAT3 inh-2 inactive | NFkB inh 2 inactive | STAT1 inh 2 inactive
